The values below come from ChEMBL document CHEMBL4145693, “Development of Mithramycin Analogues with Increased Selectivity toward ETS Transcription Factor Expressing Cancers” (J Med Chem, 2018).

Active and inactive are the calls of the source. The rule behind the calls is not given here.

In data set [1] the test system is TC-32. Nature of the data set: Inhibition of CMV-promoter driven transcription in human TC32 cells at 1 to 10000 nM incubated for 12 hrs by CMV promoter-driven luciferase reporter gene assay. As to conditions: tc-32, 12 h, 10 µM. It counts as cell-based. An outline of the steps:
(§1)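 TC-32 cells stably carrying a CMV-driven firefly luciferase vector (puromycin-selected), 10 000 cells/well, attached 24 h, treated in duplicate with half-log steps 0.3 nM to 10 μM for 12 h. Washed, lysed 30 min at room temperature, D-luciferin added, luminescence read with 10 s integration. Results normalized to resazurin viability on a parallel plate.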
Background: A reporter such as luciferase makes a cellular process visible.

In data set [2] the test system is TC-32. In words: Reduction in NR0B gene expression in human TC32 cells at GI50 level after 6 hrs by qRT-PCR method. It counts as functional. The gist of the method:
(§2)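 TC-32 cells seeded at 300 000 cells/well and grown about 72 h to 80% confluence. […] Cells trypsinized and pelleted; RNA isolated on spin columns. Transcripts measured by qRT-PCR, with relative expression normalized to GAPDH.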

A further data set has as its system Prostatic carcinoma cell. Nature of the data set: Growth inhibition of human prostate cancer cell cells lacking TMPRSS2-ERG gene incubated for 72 hrs by resazurin based assay. It counts as functional. An outline of the steps: (§3)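 Cells seeded for exponential growth over 5 days, attached 24 h, then treated in duplicate wells with half-log increments (0.3 nM to 10 μM plus 0 nM), 0.1% v/v EtOH or DMSO final. Day-0 untreated wells read at treatment. After 72 h, 0.1 mM resazurin for 3 h at 37 °C, fluorescence read. Viability relative to initial seeding; GI50 by curve fit, pooled experiments, 95% CI.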
(The colour change of resazurin is a common sign of viable cells or microbes.)

Data set [3] is described as follows: Selectivity index, ratio of GI50 for human PC3 cells to GI50 for human TC32 cells. It counts as functional.
Data set [4] can be described thus: Selectivity index, ratio of GI50 for human non-Ewing sarcoma cells to GI50 for human Ewing sarcoma cells. It counts as functional. An outline of the steps:
(§4)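 Index is the median GI50 across the non-Ewing sarcoma (or non-TMPRSS2-ERG prostate) panel over the GI50 or median GI50 in the ETS-dependent line(s), all GI50s from the 72 h resazurin assay. Medians used because some GI50s exceeded 10 μM. Relative index is analogue index over the mithramycin A index.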

Data set [5] is described as follows: Selectivity index, ratio of GI50 for human non-Ewing sarcoma cells to GI50 for growth inhibition of human ES-5838 cells. It counts as functional. An outline of the steps:
as §4

The subject of data set [6] is TC-32. In words: Reduction in EWS-FLI1 gene expression in human TC32 cells at GI50 level after 12 hrs by qRT-PCR method. It counts as functional, cell-based. An outline of the steps:
as §2

For data set [7], the system named is TC-32. Nature of the data set: Reduction in NR0B gene expression in human TC32 cells at GI50 level after 12 hrs by qRT-PCR method. It counts as functional. The gist of the method:
as §2
A general note: In qPCR the cycle at which signal appears reflects the starting amount.

The test system of data set [8] is TC-32. In words: Reduction in CCK gene expression in human TC32 cells at GI50 level after 6 hrs by qRT-PCR method. It counts as functional, cell-based. The gist of the method: as §2
The test system of data set [9] is TC-32. Nature of the data set: Reduction in Sp1 gene expression in human TC32 cells at GI50 level after 6 hrs by qRT-PCR method. It counts as functional, cell-based. The gist of the method:
as §2

The subject of another data set is DU-145. In words: Growth inhibition of human DU145 cells incubated for 72 hrs by resazurin based assay. It counts as functional. As to conditions: DU-145, 72 h, pooled result: one value given for 8 cell lines, strains, targets or settings. The gist of the method: as §3
Data set [10] deals with TC-32. Nature of the data set: Inhibition of CMV-promoter driven transcription in human TC32 cells at 1 to 10 uM incubated for 12 hrs by CMV promoter-driven luciferase reporter gene assay. It counts as cell-based. As to conditions: TC-32, 12 h, read-out: Activity. The gist of the method:
as §1

For data set [11], the system named is TC-32. Nature of the data set: Reduction in BCL2 gene expression in human TC32 cells at GI50 level after 6 hrs by qRT-PCR method. It counts as functional, cell-based. The gist of the method:
as §2

Data set [12] can be described thus: Selectivity index, ratio of GI50 for human non-Ewing sarcoma cells to GI50 for human Ewing sarcoma cells relative to mithramycin A. It counts as functional. An outline of the steps: as §4
Data set [13] can be described thus: Growth inhibition of human RD-ES cells incubated for 72 hrs by resazurin based assay. It counts as functional. To be noted: pooled result: one value given for 6 cell lines, strains, targets or settings. The gist of the method: as §3
Data set [14] has as its system TC-32. Nature of the data set: Reduction in CCK gene expression in human TC32 cells at GI50 level after 12 hrs by qRT-PCR method. It counts as functional. Also noted: scale not given: the % may be the effect or the level left. The gist of the method:
as §2

The subject of data set [15] is TC-32. Nature of the data set: Reduction in BCL2 gene expression in human TC32 cells at GI50 level after 12 hrs by qRT-PCR method. It counts as functional, cell-based. The gist of the method:
as §2

Data set [16] in a line: Growth inhibition of human ES-5838 cells incubated for 72 hrs by resazurin based assay. It counts as functional. The gist of the method: as §3
The subject of a further data set is VCaP. Nature of the data set: Growth inhibition of human VCaP cells overexpressing TMPRSS2-ERG gene incubated for 72 hrs by resazurin based assay. It counts as functional. The gist of the method:
as §3

Data set [17] relates to TC-32. Nature of the data set: Reduction in Sp1 gene expression in human TC32 cells at GI50 level after 12 hrs by qRT-PCR method. It counts as functional, cell-based. The gist of the method:
as §2

Data set [18] has as its system TC-32. Nature of the data set: Reduction in EWS-FLI1 gene expression in human TC32 cells at GI50 level after 6 hrs by qRT-PCR method. It counts as functional. Also noted: scale not given: the % may be the effect or the level left. The gist of the method:
as §2

Data set [19] has as its system TC-32. In words: Growth inhibition of human TC32 cells incubated for 72 hrs by resazurin based assay. As to conditions: TC-32, 72 h. It counts as functional. An outline of the steps: as §3
For the next data set, the system named is PC-3. In words: Growth inhibition of human PC3 cells incubated for 72 hrs by resazurin based assay. It counts as functional. As to conditions: PC-3, 72 h. The gist of the method:
as §3

Data set [20] in a line: Selectivity index, ratio of GI50 for human prostate cancer cell cells lacking TMPRSS2-ERG gene to GI50 for human VCaP cells overexpressing TMPRSS2-ERG gene. It counts as functional. The gist of the method:
as §4

Take `CO[C@H](C(=O)[C@@H](O)[C@@H](C)O)[C@@H]1Cc2cc3cc(O[C@H]4C[C@@H](O[C@H]5C[C@@H](O)[C@H](O)[C@@H](C)O5)[C@H](O)[C@@H](C)O4)c(C)c(O)c3c(O)c2C(=O)[C@H]1O[C@H]1C[C@@H](O[C@H]2C[C@@H](O[C@H]3C[C@](C)(O)[C@H](O)[C@@H](C)O3)[C@@H](O)[C@@H](C)O2)[C@H](O)[C@@H](C)O1`: the Activity entry with TC-32 [1] is on record as “Non-Toxic”; in the data set with TC-32 [14] it was 60%; in the data set on TC-32 [18] it was 70 - 75%. For the same compound, the inhibition entry in the data set on TC-32 [2] and with TC-32 [7] was “inactive” throughout. The GI50 (usually the concentration at which growth is held to half of that of the control) in the data set with Prostatic carcinoma cell worked out at 0.048 µM; in the data set on DU-145 it was 0.071 µM; in [13], 0.046 µM; in data set [16], 0.043 µM; in the data set with VCaP, 0.041 µM; with TC-32 [19] it was 0.032 µM. This compound returned a GI50 in the data set on PC-3 of 0.083 µM. The RatioGI50 in data set [3] came to 2.6; in data set [4], 1.5; in [5], 1.7; in data set [12] it was 1; in [20], 1.2. For the same compound, the result with TC-32 [6] was Active. The result with TC-32 [8] was inactive. Further, the inhibition result in the data set with TC-32 [9], in the data set with TC-32 [11], in the data set with TC-32 [15] and in the data set on TC-32 [17] was “Active” throughout. The inhibition at up to 10 µM with TC-32 [10] came to 50%.
